Screens deposited in PubChem by several laboratories.
The list is not random: actives were taken first. Their share in the collection is about 5%.
Beta cell apopt: inhibitors of cytokine-induced beta cell apoptosis, primary screen, luminescence | protection from apoptosis, % (no concentration beside the values) | AID 435005, 2010 | 300,000 compounds, 0.8% hits | INS-1E cytokine-induced death, ATP luminescence, 48 h; percent of positive-control rescue, neutral wells zero;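 active = Every replicate reaches about 75%, or at least half do and their mean reaches it too, limit read from the data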;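 also: higher means more ATP so stronger rescue from cytokine killing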
CSC inhib: cancer stem cell viability inhibitors, primary screen, luminescence | AID 2717, 2010 | 300,000 compounds, 1.1% hits | inhibition, % at 7.5 µM | cancer stem cell-like cells viability; in the data active = inhibition above about 75%; tested in HMLE shEcad cells
XBP1 UPR activ: activators of adaptive XBP1 UPR arm, primary screen, cell-based, CHO-XBP1 luciferase reporter, luminescence, uHTS. IRE1-XBP1 UPR activation; percent of tunicamycin response, DMSO as zero. activation, % at 20 µM. 330,000 compounds, 0.33% hits. AID 463104, 2010;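 active = versus positive control, 20 µM dose yields 30% or more activation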
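Material: CHO cell line with stable XBP1 luciferase reporter; schedule: 16-18 h cell attachment at 37 °C, then 6 h compound exposure; signal: glow luminescence from Steady-Glo reagent; medium: serum-containing F12 medium, 10% FBS; benchmarks: tunicamycin 10 µg/mL and vehicle-only wells; read-out: percent activation relative to tunicamycin reference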
T cruzi inh: inhibitors of intracellular T. cruzi growth, primary screen, luminescence, NIH3T3 host cells | T. cruzi beta-gal in NIH3T3, 90 h | inhibition, % (concentration not given with the values) | 300,000 compounds, 1.4% hits | AID 1885, 2009;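 active = mean inhibition across valid replicates above about 55%, limit read from the data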;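 also: signal also drops with host cell toxicity which is not excluded here; higher percent means less beta-gal luminescence so fewer parasites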
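Test system: β-gal T. cruzi (Tulahuen C4) inside NIH/3T3 cells / Quantity: 5,000 cells/well / Measured by: luminescence from GalScreen with 0.05% NP40, read after 60 min / Medium: DMEM plus 2% FBS / Measure: parasite load inhibition, % / Reagent: Tulahuen C4 trypomastigotes, 5000/well / Schedule: co-culture of at least 90 h after 3 h attachment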
Mdm2 MdmX PPI: inhibitors of human Mdm2-MdmX association, primary screen, cell-based, luminescence, split luciferase, SaOS-2, uHTS | SaOS-2 split-luciferase Mdm2/MdmX complementation | inhibition, % at 8 µM | AID 485346, 2010 | 330,000 compounds, 3% hits;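 active = inhibition of at least 50% at 8 µM in the primary screen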
Target sequence (O15151 whole entry, looked up): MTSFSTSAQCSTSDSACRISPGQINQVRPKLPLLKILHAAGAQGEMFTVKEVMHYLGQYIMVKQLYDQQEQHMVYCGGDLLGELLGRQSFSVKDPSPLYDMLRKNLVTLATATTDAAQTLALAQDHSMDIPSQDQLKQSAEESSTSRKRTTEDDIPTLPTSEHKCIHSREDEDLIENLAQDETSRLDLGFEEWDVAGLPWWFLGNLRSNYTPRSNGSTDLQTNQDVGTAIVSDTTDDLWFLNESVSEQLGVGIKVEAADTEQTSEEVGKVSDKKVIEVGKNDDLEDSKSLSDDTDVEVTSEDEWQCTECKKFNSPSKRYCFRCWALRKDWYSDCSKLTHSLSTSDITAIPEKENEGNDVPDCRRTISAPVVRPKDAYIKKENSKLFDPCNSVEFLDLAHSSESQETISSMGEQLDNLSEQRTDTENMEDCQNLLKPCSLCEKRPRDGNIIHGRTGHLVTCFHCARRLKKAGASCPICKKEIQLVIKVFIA
Target sequence (Q00987 whole entry, looked up): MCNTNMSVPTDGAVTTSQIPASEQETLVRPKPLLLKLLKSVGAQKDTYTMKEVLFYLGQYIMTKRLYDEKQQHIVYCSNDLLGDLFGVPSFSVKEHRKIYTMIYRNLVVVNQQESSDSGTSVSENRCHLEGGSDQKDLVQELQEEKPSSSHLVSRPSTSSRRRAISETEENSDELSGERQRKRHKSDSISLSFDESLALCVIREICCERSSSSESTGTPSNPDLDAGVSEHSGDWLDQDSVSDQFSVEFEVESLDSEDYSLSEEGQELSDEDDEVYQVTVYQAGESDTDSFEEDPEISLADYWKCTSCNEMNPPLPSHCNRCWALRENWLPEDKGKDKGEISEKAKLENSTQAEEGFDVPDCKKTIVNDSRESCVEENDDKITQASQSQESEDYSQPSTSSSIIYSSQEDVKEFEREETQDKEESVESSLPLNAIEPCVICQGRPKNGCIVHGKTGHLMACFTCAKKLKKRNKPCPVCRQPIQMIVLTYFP
UPR CHOP act: activators of apoptotic CHOP UPR arm, primary screen, cell-based, CHO-CHOP luciferase reporter, luminescence, uHTS; UPR activation; percent of tunicamycin response over DMSO baseline; activation, % at 10 µM; 330,000 compounds, 0.34% hits; AID 449763, 2010;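 active = at 10 µM dose, activation of 40% or more, normalized to positive control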
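System: CHO CHOP reporter cells. Amount: 500 cells per well. Buffer or medium: F12 medium, 10% FBS. Compound dosing: one dose, 10 µM in 0.5% DMSO. Incubation: 6 h compound exposure at 37 °C after overnight seeding. Technique: Steady-Glo luciferase luminescence. Benchmarks: tunicamycin and DMSO controls.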
Mdm2-MdmX conf: Mdm2-MdmX complex disruptors, retested hits, confirmation, luminescence, single concentration | shares compounds with Mdm2 MdmX PPI | Mdm2-MdmX binding, luminescent assay | inhibition, % at 8 µM | 10,000 compounds, 55% hits | AID 489028, 2010; in the data active = inhibition above about 40%
Full FLuc ctr: full-length luciferase signal inhibition, confirmation, counter-screen for Mdm2/MdmX interaction inhibitor project, cell-based, single concentration, SaOS-2. shares compounds with Mdm2 MdmX PPI. SaOS-2 full-length luciferase counterscreen, luminescence. inhibition, % at 8 µM. 6,200 compounds, 77% hits;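 active = mean inhibition at 8 µM reaching about 37%, which flags the compound as non-specific, limit read from the data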;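 also: p53-null SaOS-2 cells with luciferase driven by a doxycycline-inducible promoter; compound on cells about two nights before reading with doxycycline added after day one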
Of the large screens only hits and unclear results are named; the others gave an inactive call (follow-up assays come after a bar, where shown).

Cn1c(C(=O)N2CCN(c3nc4ccccc4s3)CC2)cc2sccc21	none (no result: CSC inhib)
COc1ccc(/C(C)=N/OC/C(O)=C(\C#N)c2nc3ccccc3[nH]2)cc1	none
O=c1[nH]c(Nc2nc3ccccc3o2)nc2c1CCCC2	T cruzi inh 60, Mdm2 MdmX PPI 100 | Mdm2-MdmX conf 75 | Full FLuc ctr 79
COc1ccc(-c2cc(C(F)F)n3ncc(C(=O)N4CCN(C(=O)c5ccco5)CC4)c3n2)cc1	none (no result: Beta cell apopt)
COc1ccc(C[C@H](N)C(=O)N[C@H]2[C@@H](O)[C@H](n3cnc4c(N(C)C)ncnc43)O[C@@H]2CO)cc1	Mdm2 MdmX PPI 96 (no result: Beta cell apopt, T cruzi inh) | Mdm2-MdmX conf 99 | Full FLuc ctr 54
COCCN1Cc2cccc(C(=O)Nc3ccc(-c4nc5ccccc5[nH]4)cc3)c2C1=O	none (no result: CSC inhib)
COC(=O)[C@@]1(Cc2ccccc2)[C@H]2C(=O)N(Cc3ccccc3)C(=O)[C@H]2[C@H]2CN=C(SCc3ccc(C)cc3)N21	Mdm2 MdmX PPI 57.8 (no result: Beta cell apopt, CSC inhib, T cruzi inh) | Mdm2-MdmX conf 65.5 | Full FLuc ctr 46.4
COc1cccc(CC(CC(=O)O)C(=O)Nc2cc(C)ccc2C)c1 (stereo not drawn)	none
CN(C)C(=O)c1ccc(NC(=O)c2sccc2-c2ccccc2)cc1	none
COC(=O)C1=C(C)N(Cc2ccccc2)C(=NCc2ccccc2)N[C@H]1c1cccc(F)c1	Mdm2 MdmX PPI 74 | Mdm2-MdmX conf inactive | Full FLuc ctr 47
CCN(CC)S(=O)(=O)c1cccc(NC(=O)Nc2cccc(C(F)(F)F)c2)c1	Beta cell apopt 112.1, CSC inhib 102.9, Mdm2 MdmX PPI 68.1 | Mdm2-MdmX conf 93.2 | Full FLuc ctr 52.1
CCOC(=O)C1=CN(Cc2cccc(F)c2)S(=O)(=O)NC1CCc1ccccc1 (stereo not drawn)	Mdm2 MdmX PPI 60.8 (no result: Beta cell apopt, CSC inhib, T cruzi inh) | Mdm2-MdmX conf inactive | Full FLuc ctr 47.0
O=C(c1cccc(Br)c1)N1CCN(S(=O)(=O)N2CCCCCC2)CC1	none (no result: Beta cell apopt)
CC(C)(C)OC(=O)NCc1ccc(NC(=O)c2nc[nH]c2C(=O)NCCNC(=O)c2[nH]cnc2C(=O)Nc2ccc(CNC(=O)OC(C)(C)C)cc2)cc1	Beta cell apopt 81.2, Mdm2 MdmX PPI 74.1 (no result: CSC inhib, T cruzi inh) | Mdm2-MdmX conf inactive
N#C/C(=N/Nc1ccc(OC(F)(F)F)cc1)C(N)=S	Beta cell apopt 88.4, Mdm2 MdmX PPI 78.3 | Mdm2-MdmX conf 87.9 | Full FLuc ctr inactive
CCOC(=O)C1=C(C)NC(=S)N(C(C)=O)C1c1ccc(OC)c(OC)c1 (stereo not drawn)	Mdm2 MdmX PPI 56.5 | Mdm2-MdmX conf inactive
CCOc1ccc2nc(N(CCN(C)C)C(=O)c3cc4ccccc4cc3OC)sc2c1	none
COc1ccc(C2N(C(=O)C(F)(F)F)C(C)CN2S(=O)(=O)c2ccc(C)cc2)cc1 (stereo not drawn)	none (no result: CSC inhib)
CC(C)(C)OC(=O)C[C@@H]1C/C=C\C[C@H](CC(=O)N(CCO)Cc2ccccc2)C(=O)NC[C@@H](c2ccccc2)OC1=O	none (no result: T cruzi inh)
NS(=O)(=O)c1ccc(CCN2C(=O)/C(=C\c3ccc(Cl)cc3)SC2=S)cc1	Mdm2 MdmX PPI 95 | Mdm2-MdmX conf 96 | Full FLuc ctr 46
O=C(CCC(=O)N1CCCC(Nc2ccccc2)C1)c1ccc(F)cc1 (stereo not drawn)	none
Cc1ccc(NC(=O)C2C3CCC(O3)C2C(=O)O)c(Br)c1 (stereo not drawn)	none
Clc1ccc(C2=Nn3c(nnc3-c3n[nH]c4c3CCC4)SC2)cc1	Mdm2 MdmX PPI 85.3 | Mdm2-MdmX conf 68.5 | Full FLuc ctr 44.5
O=[N+]([O-])c1cc(Cl)ccc1Sc1cccc2cccnc12	none
COc1ccc2[nH]c(C(=O)N/N=C/c3ccc(OC)c(O)c3)cc2c1	Mdm2 MdmX PPI 56 | Mdm2-MdmX conf 53 | Full FLuc ctr 67
C[C@@H]1CN([C@H](C)CO)C(=O)Cc2cc(NC(=O)Nc3ccccc3)ccc2O[C@@H]1CN(C)Cc1ccc2c(c1)OCO2	Mdm2 MdmX PPI 53 (no result: T cruzi inh) | Mdm2-MdmX conf inactive
COc1ccc2c(c1)N(C)/C(=C/c1cccc[n+]1C)S2	Beta cell apopt 104.8, T cruzi inh 56.0, Mdm2 MdmX PPI 71.8 | Mdm2-MdmX conf inactive | Full FLuc ctr 64.1
COc1cccc(NC(=O)c2nc(S(C)(=O)=O)ncc2Cl)c1	CSC inhib 113, Mdm2 MdmX PPI 96 | Mdm2-MdmX conf 83 | Full FLuc ctr 60
CCNc1nc(NC(C)C)nc(Oc2ccc(OCCOc3ccc(C)cc3)nn2)n1	Mdm2 MdmX PPI 52 | Mdm2-MdmX conf inactive
O=C1N[C@@H](Cc2c[nH]c3ccccc23)COC(=O)[C@@H](Cc2ccc(F)cc2)C/C=C\C[C@H]1CC(=O)N(CCO)Cc1ccccc1	Mdm2 MdmX PPI 51 (no result: T cruzi inh) | Mdm2-MdmX conf inactive
CCCCCCN1C2=NCCN2c2ccccc21	none (no result: Beta cell apopt)
COc1ccc(/C=N/NC(=O)CCn2c3ccccc3c3ccccc32)cc1O	Mdm2 MdmX PPI 53 | Mdm2-MdmX conf 58 | Full FLuc ctr 60
COc1ccc2[nH]c3c(c2c1)CCn1c-3nc2ccccc2c1=O	none (no result: CSC inhib, T cruzi inh)
CN1CCN(CC(=O)N2CCn3c4c(c5cc(C6CCCCC6)ccc53)CCCC42)CC1 (stereo not drawn)	Mdm2 MdmX PPI 97.6 | Mdm2-MdmX conf 73.2 | Full FLuc ctr 52.4
Cn1cccc1/C=N\NC(=O)c1cncc(Br)c1	none
COc1ccc(/C=N/NC(=O)c2nc(-c3ccccc3)cc(-c3ccccc3)n2)cc1O	Mdm2 MdmX PPI 56 (no result: CSC inhib) | Mdm2-MdmX conf inactive | Full FLuc ctr 121
O=S(=O)(NCc1ccccc1)c1ccc(S(=O)(=O)NCC2CCCO2)cc1 (stereo not drawn)	none
N#C/C(=C(\O)Cc1ccccc1)c1nc2ccccc2[nH]1	Mdm2 MdmX PPI 55 | Mdm2-MdmX conf inactive
O=C(CS(=O)c1ccc(C(F)(F)F)cc1[N+](=O)[O-])Oc1ccccc1 (stereo not drawn)	CSC inhib 77, Mdm2 MdmX PPI 52 | Mdm2-MdmX conf inactive
CC(C)[C@H](NC(=O)c1ccccc1)C(=O)OCC(=O)c1c(N)n(C)c(=O)n(C)c1=O	none (no result: T cruzi inh)
O=C(Nc1ccc(Cl)cc1)Nc1nnc(SCc2ccc(Cl)cc2)s1	none
O=C(NC(=O)N1CCN(c2cccc(Cl)c2)CC1)c1ccccc1	none
CCN1CCN(c2ccc(S(=O)(=O)N3CCCCC3)cc2NC(=O)c2cccc(F)c2)CC1	none
